PubChem BioAssay
Values without a mark were called inactive. Records with an inconclusive call do not appear. The source made the active and inactive calls.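 Rule for the calls, unless noted: active = viability increase at or above a cutoff of the median across tested compounds plus 3 SD (cut at about 8.5% in these data, passing the limit was not always enough); inconclusive = some gains above the cutoff, reason not given; inactive = the rest.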

How the values were obtained:
[1] = OD615 S. cerevisiae growth inhibition, permissive medium, pilot counter-assay, permissive growth control for S. cerevisiae lifespan shortening project (AID 705;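 active = growth inhibition above 25% in both replicates, a cutoff set 3 SD above the mean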); conditions: OD615, 24 h, at 10 µM, stronger effect = higher value
Outline: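 Material: engineered DeaD yeast; Compound: one dose 10 µM, DMSO 0.25% final; Detection: absorbance (optical density) at 615 nm; Buffer or medium: permissive raffinose/galactose medium; Timing: 24 h exposure, 30 °C.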

[2] = Restrictive medium S. cerevisiae growth inhibition, OD615, pilot screen of yeast lifespan reduction project, restrictive growth control (AID 706;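 active = growth inhibition above a set limit, 3 SD over mean compound inhibition, in both replicates, cut at about 43% in these data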;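 note: modified DeaD lifespan yeast strain shifted to restrictive glucose medium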); conditions: OD615, 48 h, at 10 µM, stronger effect = higher value
Outline: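 Buffer or medium: restrictive glucose medium (CSMM-D); test system: modified S. cerevisiae; doses: single dose of 10 µM compound final, 0.25% DMSO; schedule: 48 h compound exposure at 30 °C; detection: absorbance (optical density) measured at 615 nm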

[3] = viability gain of MRP-1-high H69AR cells under doxorubicin, pilot screen, MRP-1 activator project, CellTiter-Glo, duplicate (AID 807); conditions: H69AR viability with doxorubicin, CellTiter-Glo luminescence; at 10 µM; stronger effect = higher value;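 note: compound pretreatment 18-22 h then 72 h combined with doxorubicin; 0% = doxorubicin alone and 100% = vehicle without doxorubicin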
[4] = growth suppression of beta-catenin knockout HCT116, pilot screen, human colon tumor cells (AID 823;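 active = cell viability at or below a set limit in both duplicate runs, the limit being the all-compound median minus 4 SD, cut at about 23% in these data, passing the limit was not always enough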;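 note: 0% = wells killed by 20 µM Hyamine and 100% = untreated DMSO cell wells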); conditions: CellTiter-Glo, 60 h, at 10 µM, stronger effect = lower value
[5] = growth suppression of PTEN-deleted HCT116, pilot screen, cell-based, HCT116 clonal line, CellTiter-Glo (AID 824;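 active = viability at or below 27.92% in each of two runs, the all-compound median minus 4 SD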;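 note: 0% = 20 µM Hyamine control and 100% = vehicle cell control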); conditions: 60 h, at 10 µM, stronger effect = lower value
[6] = inhibitors of the yeast RAM network, pilot screen, dse1pr::URA3 reporter, 5-FOA selection (AID 869;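 active = inhibition over a set limit, the all-compound mean plus 3 SD, in both replicate runs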;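 note: 0% = DMSO wells with no growth and 100% = 10 µM 1-NA-PP1 with full growth; RAM network block rescues cells from 5-FOA so hits raise OD615 growth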); conditions: S. cerevisiae dse1pr::URA3 5-FOA growth, OD615, 2 d; at 10 µM; stronger effect = higher value; strain carries analog-sensitive mutant Cbk1 kinase
[7] = RAM signaling pathway blockade in yeast – S. cerevisiae, Pdr1DBD-CYC8 efflux-inhibited sensitized strain, primary screen (AID 1298;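 active = RAM network inhibition above 8.4% in each of two replicates, 3 SD over the compound average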;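 note: 0% = DMSO untreated cells without growth and 100% = 10 µM 1-NA-PP1 full growth; higher means more yeast growth rescued from 5-FOA killing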); conditions: S. cerevisiae cbk1-as DSE1-URA3 strain, 5-FOA growth OD615, 2 d; at 50 µM; stronger effect = higher value

SMILES | growth inhibition [1] [%] | growth inhibition [2] | viability increase [3] [%] | viability [4] | viability [5] | inhibition [6] [%] | RAM network inhibition [7] [%]
COc1ccccc1OCc1nc(C#N)c(N2CC(C)CC(C)C2)o1 (stereo unspecified) | -10.7 | -24.8% | -2.5 | 71.7% | 72.9% | 1.48 | 9.85
CC12CCC(C(=O)Nc3ccc4c(c3)OCCO4)(OC1=O)C2(C)C (stereo unspecified) | -20.5 | -5.64% | -0.01 | 93.7% | 97.8% | 1.28 | -0.36
O=C(Nc1ccccc1)N1CCN(Cc2ccc3c(c2)OCO3)CC1 | 5.22 | -15.8% | -1.15 | 101% | 96.8% | 1.25 | 2.76
O=C(O)c1cccnc1SC1CC(=O)N(c2cccc(C(F)(F)F)c2)C1=O (stereo unspecified) | -15.3 | -3.59% | 0.62 | 103% | 101% | 1.56 | 3.58
Cc1cc(C)n2nc3nc4c(cc3c2n1)CCCC4 | -8.72 | -14.6% | -4.42 | 88.2% | 82.7% | 4.34 | 3.01
Cc1ccc(OC(=O)CCC(=O)N2CCc3ccccc32)cc1 | -5.4 | -2.35% | -3.7 | 89.6% | 97.9% | 2.2 | 0.82
CCN(Cc1ccccc1)C(=O)CSc1nc(C)cc(C)c1C#N | -12.8 | -2.79% | 4.58 | 104% | 87.3% | 2.48 | 0.99
Cc1cc(C)c(NC(=O)c2ccc(S(=O)(=O)N3CCOCC3)cc2)c(C)c1 | -9.41 | -8.03% | -2.1 | 101% | 98.1% | 0.57 | 0.69
Cc1cccc(-n2ncc3c(NC(C)C)ncnc32)c1 | 5.47 | 3.18% | -0.3 | 101% | 84.3% | 0.87 | -0.57
CCN1CCN(C(=O)C2CCN(Cc3nc(-c4ccc(Cl)cc4)oc3C)CC2)CC1 | -10.7 | -25% | -2.66 | 85.8% | 79.7% | 2.88 | 2.86
O=C1NC(=O)C(CC(=O)N(Cc2ccco2)C2(C(=O)NC3CCCCC3)CCCCC2)N1 (stereo unspecified) | -7.57 | -7.79% | -2.17 | 104% | 93.4% | -0.005 | 2.23
Cc1cccc(N2CCN(c3nc4ccc(Cl)cc4n4cnnc34)CC2)c1C | -17.7 | -14.7% | -8.78 | 2.03% (active) | 1.75% (active) | -0.44 | -0.95
Cc1cccc(-n2ncc3c(NCCc4ccc(S(N)(=O)=O)cc4)ncnc32)c1 | 2.13 | 1.53% | -2.67 | 88.8% | 82% | 1.27 | 4.84
COc1ccc(N2C(=O)C3CCCN3C2c2cccc(C)c2)cc1 (stereo unspecified) | 2.65 | 15% | -3.13 | 97.4% | 100% | 1.83 | -1.25
CN(C)C(C(=O)NC1CCCCC1)c1ccc(Cl)cc1 (stereo unspecified) | -5.65 | -17.6% | -3.08 | 80.2% | 84.2% | 0.575 | -0.68
Cc1cc2c3nonc3ccc2n1-c1ccccc1 | -16.1 | -15% | -2.59 | 83% | 86% | 0.9 | 6.15
COc1cccc(-c2nc3cc(C)ccc3o2)c1 | -5.93 | 0.415% | -4.74 | 87.2% | 75.4% | 1.08 | 4.09
CCOc1ccc(N=CC2=C(O)CC(C)(C)CC2=O)cc1 | -18.6 | -0.24% | -0.38 | 92% | 103% | 1.86 | 1.77
CCCN1CCC(N(C)CCc2ccc(OC)c(OC)c2)CC1 | -7.87 | -16.1% | -0.93 | 88.4% | 94.5% | 0.465 | 2.37
O=C1NCC2=C1C(c1ccc(Br)cc1)Nc1ccccc1N2 (stereo unspecified) | -14.3 | -0.565% | 0.99 | 106% | 96.1% | -0.645 | -2.69
Cn1c(=O)c2cc(S(=O)(=O)NC(C(=O)Nc3cccnc3)c3ccccc3)ccc2n(C)c1=O (stereo unspecified) | -3.52 | -1.8% | -2.15 | 99% | 91.9% | 1.96 | 0.58
CC1Cc2ccccc2N1C(=O)CCn1c(=O)sc2ccccc21 (stereo unspecified) | -4.26 | -16.9% | -1.79 | 93.3% | 85.3% | 1.17 | 3.45
CC(C)N(Cc1nc2ccccc2[nH]1)C(C)C | 2.5 | 4.54% | -0.49 | 94.1% | 91.9% | 1.25 | 0.22
Cc1ccnc(NC2c3ccccc3C(=O)N2Cc2ccccc2Cl)c1 (stereo unspecified) | 4.26 | 2.1% | -3.54 | 73% | 86.8% | 2.44 | 3.54

SMILES | growth inhibition [1] [%] | growth inhibition [2] | viability increase [3] [%] | viability [4] | viability [5] | inhibition [6] [%] | RAM network inhibition [7] [%]
COc1cc(NC(=O)c2cc3c(C)nc4ccccc4c3o2)cc(OC)c1OC | 7.32 | 13.2% | -5.18 | 86.2% | 86.7% | 0.93 | 0.97
CN(CCC#N)C(=O)Cn1nc(Cc2ccncc2)c2ccccc2c1=O | -2.53 | -1.35% | 0.95 | 102% | 95.6% | 0.515 | 0.16
CC1=C(C(=O)OC2CCCCC2)C(c2ccco2)C2=C(CC(C)(C)CC2=O)N1 (stereo unspecified) | -8.2 | -8.91% | -7.87 | 64.8% | 62.7% | 0.115 | 2.03
CC(=O)c1c(C)nc2ccc(Br)cc2c1C(=O)O | -10.2 | 8.3% | -1.9 | 98.2% | 97.4% | 1.79 | 1.15
CC1CCN(CC(=O)N2c3ccccc3CCc3ccccc32)CC1 | -14.5 | -19.2% | -1.57 | 87.5% | 90% | 4.08 | 4.24
COc1ccc(S(=O)(=O)N2CCC(C(=O)N3CCOCC3)CC2)cc1OC | -15.4 | -6.63% | -0.87 | 91.5% | 94.8% | 0.825 | 2.43
COc1ccc(Nc2oc(-c3ccccc3Cl)nc2C#N)cc1 | 9.48 | 0.98% | -8 | 6.01% (active) | 8.29% (active) | 1.94 | 7.73
Cc1cccc(C)c1OCC(O)Cn1ccnc1C (stereo unspecified) | 1.01 | 0.215% | -1.6 | 81.1% | 84.7% | 1.08 | -0.1
CCOC(=O)C1CCN(C(=O)CN(c2ccc(OC)cc2)S(=O)(=O)c2c(C)noc2C)CC1 | -7.19 | -5.5% | -2.59 | 98.5% | 96.7% | 2.41 | 3.41
O=C(CN1C(=O)c2ccccc2S1(=O)=O)NC1CCCCCC1 | 2.58 | -5% | -1.02 | 102% | 101% | 0.355 | 4.59
FC(F)Sc1ccc(Nc2ncnc3nc[nH]c23)cc1 | 16.9 | 57.8% (active) | -1.54 | 92.8% | 90.5% | 1.23 | 4.41
Cc1noc(C)c1S(=O)(=O)N(CC(=O)N1CCCC1)c1ccc(C(C)C)cc1 | -1.45 | -1.11% | -5.13 | 83.6% | 83% | 0.4 | 4.43
CCOc1ccc(CCNc2cc(C)nc3ncnn23)cc1OCC | -1.77 | 4.5% | -2.06 | 90.3% | 94.1% | 1.71 | 1.15
CSc1ccc(CN2CCC(O)CC2)cc1 | -12.7 | -15.8% | -0.93 | 102% | 100% | 1.4 | 5.11
CCCNC(=O)CS(=O)Cc1nc(-c2cccc(OC)c2)oc1C (stereo unspecified) | -6.84 | -0.045% | -2.3 | 96.6% | 95.2% | 1.2 | -0.38
O=C(NC1CC1)c1ccc(CSCc2cccc(F)c2)o1 | 3.53 | 3.37% | -2.78 | 82.3% | 86.3% | 1.08 | 4.29
CCc1ccc(-n2c(O)cnc2Nc2nc(C)cc(C)n2)cc1 | -7.38 | -12.2% | 1.61 | 103% | 103% | 0.325 | 3.23
COc1ccc(C2C(C(=O)Nc3ccc(F)cc3)=C(C)Nc3nc(CCCO)nn32)cc1 (stereo unspecified) | -0.24 | -1.29% | -1.2 | 96.6% | 100% | 0.24 | 0.37
COc1ccc(OC)c(CNC(=O)CCc2nc(-c3cccs3)no2)c1 | 2.87 | 11.3% | -2.92 | 98% | 93.4% | 1.71 | 2.56
Cc1c(C(=O)OC2CCCC2)[nH]c2c1C(=O)CC(c1ccco1)C2 (stereo unspecified) | -6.06 | -12.3% | -5.41 | 15.4% (active) | 17.7% (active) | 1.86 | 0.11
CCOC(=O)Cn1c(=O)oc2cc(S(=O)(=O)NCc3ccccn3)ccc21 | -14 | -21.4% | -1.25 | 105% | 95.1% | 1.79 | 3.14
O=C(Cc1cccs1)N(Cc1ccco1)C1(C(=O)NC2CCCC2)CCCCC1 | -6.91 | -9.26% | -5.17 | 66.5% | 67.1% | 0.86 | 6.21
COc1ccccc1OCC(=O)N(Cc1nc(-c2ccc(Cl)cc2)no1)C(C)C | -16.3 | -10.6% | 2.37 | 84.7% | 82.5% | 1.4 | 6.52
CCOCCn1c(SCc2ccc(F)cc2)nc2c1c(=O)[nH]c(=O)n2C | -4.31 | 5.57% | -2.04 | 99% | 94.3% | -0.925 | -0.32
